# Assay: Toxicity liver stage against HepG2, at 10uM
# Format: cell-based
# Parameters: test concentration 10 uM, cell line HepG2-A16-CD81EGFP
# Conditions: human, HepG2-A16-CD81EGFP cells; read-out: INHIBITION
# Outline: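 Uninfected HepG2-A16-CD81EGFP cells, 3 × 10^3 per well, 1536-well, plated on prespotted compound at 10 μM final, parasite-free screening media added to match infected plates; puromycin 10 μM positive, DMSO 0.5% negative; run in parallel with 48 h PbLuc assay at 37 °C, 5% CO2; viability by CellTiter-Glo luminescence, normalized to controls.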
row,Compound,cytotoxicity at 10 µM
1,CC(Cn1ccnc1)NC(=O)NCc1ccccn1 (centres undefined),-6.66%
2,Cn1c(=O)oc2cc(Nc3nccnc3C#N)ccc21,2.14%
3,Cn1cc(N2CC3(CCN(Cc4nccs4)CC3)OCC2=O)cn1,5.86%
4,Cc1nc(CN2C(=O)C[C@@H]3[C@@H]2CCN3Cc2cnn(C)c2)cs1,2.44%
5,Cc1cccc(CN2CC[C@H]3[C@@H]2CC(=O)N3CC2CC2)n1,-4.25%
6,O=C(NCC1=CCCCC1)C(c1cccnc1)N1CCCC1 (centres undefined),-3.78%
7,COCCN(Cc1cnn(C)c1)C(=O)C1CCCN(C2CCOCC2)C1 (centres undefined),4.76%
8,CN(CC1CCCN(S(C)(=O)=O)C1)c1cnn(C)c1 (centres undefined),2.56%
9,Cc1nc(NC(=O)C(C)N(C)Cc2ccc3c(c2)OCO3)sc1C (centres undefined),0.787%
10,CC[C@H]1CN2CC[C@H]1C[C@@H]2CNC(=O)Nc1cccc(C#N)c1,-0.201%
11,O=S(=O)(Nc1cnc(N2CCCC2)nc1)c1ccc(OC(F)(F)F)cc1,2.41%
12,CCN(Cc1noc(C)n1)C(=O)CCc1scnc1C,2.13%
13,CCS(=O)(=O)NC[C@]12COC[C@H]1CN(Cc1cccc(OC)c1)C2,-6.23%
14,Cc1cc(CN(C)C(=O)NCc2cccc(N3CCCC3=O)c2)no1,-12.4%
15,CCS(=O)(=O)NCCCNCc1c(C)nn(C)c1N(C)C,-9.66%
16,CNCc1cc(C)n(-c2ccccc2OC)c1C,-45%
17,Cc1cnn(CCC(=O)N2CCN(C(=O)C3CC3)[C@@H]3CS(=O)(=O)C[C@@H]32)c1,0.168%
18,CCOCCCC(=O)N(C)C(c1cccc(F)c1)c1ccccn1 (centres undefined),-10.2%
19,Cc1[nH]c(=O)c(C#N)cc1C(=O)N1C[C@@H](CN2CCCC2)C[C@H](CO)C1,-8.08%
20,COc1ccc2c(c1)CCN2Cc1nc2c(cnn2C)c(=O)[nH]1,-10.3%
21,O=C(COC(=O)Cc1cccs1)NCc1cccc(NC(=O)C2CC2)c1,-8.08%
22,Cc1ccc(CN2CC[C@H]3OCC[C@@H](C(=O)NCC4CC4)[C@@H]3C2)o1,0.951%

row,Compound,cytotoxicity at 10 µM
1,Cc1cc(Br)c2c(c1)C1(CC(=O)Nc3c1cnn3C(C)C)C(=O)N2 (centres undefined),-10.3%
2,COc1ccc(NC2CCN(C3CC3)C2=O)cn1 (centres undefined),-10%
3,O=c1n(CCSCc2ccccc2F)nc2ccccn12,0.168%
4,CNC(=O)CN1CCCC12CCN(C(=O)c1ccccc1F)CC2,1.58%
5,CCCC(=O)Nc1ccc(CC(=O)N(CC)CC2CCCCO2)cc1 (centres undefined),-9.24%
6,CC(CC#N)n1ccc(C(F)(F)F)n1 (centres undefined),-8.88%
7,CCNC(c1ccc(C(C)C)cc1)c1cccnc1 (centres undefined),-1.66%
8,CS(=O)(=O)c1cccc(S(=O)(=O)NC(=O)CC2CCCC2)c1,-7.59%
9,Cc1nc(N2CCC(C(O)c3nccn3C)CC2)c2nc(C)oc2n1 (centres undefined),-2.22%
10,COCC(=O)N1CCN(C(=O)C2(c3ccc(C)c(OC)c3)CC2)CC1,-8.19%
11,C[C@@H]1CN(C(=O)c2cc(Cn3ccc4ccccc43)[nH]n2)C[C@H](C)O1,-12.2%
12,CS(=O)(=O)N1CCOCC2(CCN(C(=O)c3ccncc3)CC2)C1,2.78%
13,Cc1nc(CN2CCCN(CC(=O)Nc3cccnc3)CC2)no1,2.31%
14,Cn1cc(N2CCCC(SCc3nc(C4CC4)no3)C2=O)cn1 (centres undefined),21.8%
15,Cc1noc(C)c1CN(C)C(=O)CN1CC(c2ccccc2)CC1=O (centres undefined),-2.4%
16,CC(C(=O)N1CCCN(c2ncccc2C#N)CC1)n1ccnc1 (centres undefined),-2.6%
17,CCc1ccc(C(=O)N2CC(C(=O)NC(C)C)C3(CCOCC3)C2)cc1 (centres undefined),3.65%
18,CCC(=O)N1CCC[C@]2(C(=O)N(C)C)CN(c3ccccn3)C[C@@H]2C1,11.5%
19,Cc1oncc1C(=O)N[C@@H]1CN(Cc2ccco2)C[C@@H]2CCCO[C@@H]21,-109%
20,O=C(c1ccc(N2CCOCC2)nc1)N1CCCC(n2cccn2)C1 (centres undefined),-11.2%
21,CSc1nc(O)c(Cc2ccccc2)c(=O)n1-c1ccccc1,-6.24%
22,O=C(CCN1CCOC(C(F)(F)F)C1)NCc1cccc(Cl)c1 (centres undefined),2.04%

row,Compound,cytotoxicity at 10 µM
1,CC(=O)N1CCC2(CCN(Cc3cccc(F)c3)CC2)CC1,-5.46%
2,O=C1N(C2CCOCC2)CCCC12CCN(c1ncccc1Cl)C2 (centres undefined),-129%
3,N[C@@H]1CC[C@H](C(=O)NCCc2nc(-c3ccccc3)cs2)C1,-11.3%
4,CCCC(=O)NC1CCCN(c2nc3ccccc3cc2CO)C1 (centres undefined),-44.5%
5,CCN(Cc1cnn(C)c1)C(=O)c1ccccc1O,1.89%
6,CCN1CCCC12CCN(C(=O)c1ccsc1)CC2,-152%
7,Cc1csc(CNc2cccc(OCCN3CCCC3)c2)n1,-4.49%
8,Cc1cncc(C(=O)N2CCC3(CC2)C(=O)Nc2ccccc23)c1,-137%
9,Cn1nnnc1SCCNC(=O)C1CCN(C(=O)C2CC2)CC1,-5.95%
10,O=C(NCC1(COc2cnccn2)C[C@@H](O)[C@@H](O)C1)C1CCCC1 (some centres undefined),-1.81%
11,CC(NCc1cc(O)c2cccc(F)c2n1)c1ccccc1O (centres undefined),4.28%
12,Cc1nc(C2(O)CCCNCC2)sc1CCOc1ccccc1F (centres undefined),-36.5%
13,O=C1CNc2ncnc(Nc3cnn(Cc4ccc(F)cc4)c3)c2N1,6.85%
14,CN(CC1(O)CCCN(CCC2CCCCC2)C1=O)C1CCOCC1 (centres undefined),12.7%
15,CC(C)(C)c1ncc(CNCC2CCCN2c2cccnn2)s1 (centres undefined),-3.33%
16,CNC(=O)c1cnc(C=Cc2cc(OC)c3c(c2)OCCO3)s1,12.9%
17,Nc1nccnc1C(=O)N1CC(OCc2cccc3ccccc23)C1,7.39%
18,CC1(C)CC1C(=O)NS(=O)(=O)Cc1cc(-c2ccccc2)no1 (centres undefined),-11%
19,CCCc1noc(C(C)N2CC(n3cccn3)C2)n1 (centres undefined),2.13%
20,CCCOC(=O)N1CCc2cccc(S(=O)(=O)N3CCOCC3)c2C1,-6.85%
21,Cc1ccnc(NC(=O)c2c(C)oc(C)c2C)c1,17.2%
22,CN(C)Cc1nc(C(C)(C)NC(=O)c2ccc3ccccc3c2)no1,-2.22%

row,Compound,cytotoxicity at 10 µM
1,CS(=O)(=O)N1Cc2nccn2CC(CN2CCCC2)C1 (centres undefined),-111%
2,CCOCc1nc(N2CCCC2)sc1C(=O)NCCC(=O)OCC,-3.66%
3,Cc1cccc(-n2c(C)cc(C(=O)NS(C)(=O)=O)c2C)c1,-4.08%
4,COC(=O)c1cc(CN2CCN(c3ncccc3C)CC2)ccc1O,-0.503%
5,CC[C@H](C)[C@H](NC(=O)c1ccc(-n2cnnn2)cc1)C(=O)OC,9.09%
6,Cn1cc(C2CCCN2C(=O)c2ccc(OCC3CC3)nc2)cn1 (centres undefined),-7.77%
7,CC(C(=O)NCc1ccnc(N(C)C)c1)n1cccn1 (centres undefined),-13.8%
8,Cc1nc(C)c(COc2ccc(S(=O)(=O)N(C)C)cc2)s1,-0.242%
9,Cc1nccn1Cc1nnc(C2CCCN(c3ncccn3)C2)n1C (centres undefined),-3.09%
10,CN(C)c1cncc(C2CCCN(c3cnccn3)C2)n1 (centres undefined),2.45%
11,CCc1cc(CN(C)Cc2nc(-c3ccc(OC)cc3F)oc2C)on1,-3.4%
12,C[C@@H]1CN(Cc2ccncc2)C[C@@]1(O)C1CC1,-5.08%
13,Cc1nc(CO[C@@H]2CN(Cc3ccc(F)cc3)[C@@H]3COC[C@@H]32)cs1,5.42%
14,Cc1sc2nc(CCN)nc(N3CCN(S(C)(=O)=O)CC3)c2c1C,-32%
15,Cc1cc(NC(=O)CN2CCCC(Cn3cncn3)C2)no1 (centres undefined),-0.749%
16,CC(C)n1cccc1C(=O)N1CC[C@@H](NC(=O)c2ccccn2)[C@H](O)C1,2.35%
17,Cc1cc(N(C)Cc2ncc[nH]2)nc(-c2ccccc2)n1,1.68%
18,CN(CCC(F)(F)F)C(=O)c1nc(S(C)(=O)=O)n2ccccc12,-7.51%
19,NCc1cn(CC2CCCN(C(=O)NCCc3ccc(F)cc3)C2)nn1 (centres undefined),17.2%
20,Cc1nc(CN2CCOC(Cn3cccn3)C2)nc2ccccc12 (centres undefined),-24.8%
21,Cc1nsc(NC(=O)NC2(CN3CCCCC3)CCCCC2)n1,10.6%
22,CS(=O)(=O)N1CCN(Cc2ccc(F)cc2Br)CC1,0.0667%

row,Compound,cytotoxicity at 10 µM
1,CN(Cc1nnc2n1CCC2)C(=O)c1ccc2c(c1)OCCO2,-17.8%
2,Cc1ccoc1C(=O)N1CC[C@H]2OCC[C@@]2(COCc2ccncc2)C1,5.71%
3,CCc1nnc(N2C[C@@H](NC(C)=O)[C@H](c3ccc(C)o3)C2)s1,-54.5%
4,CC(CNC(=O)NCCCc1cc(N)n(-c2ccccc2)n1)N(C)C (centres undefined),11.9%
5,CSCC[C@H](NC(=O)CCn1cc(C(C)=O)c2ccccc21)C(=O)O,-3.91%
6,N#Cc1ccc(S(=O)(=O)NC(=O)C2CC(c3ccccc3)=NO2)cc1 (centres undefined),0.462%
7,COC1CCN(c2cc(C(C)C)nc3ccnn23)C1 (centres undefined),0.343%
8,CC(C)(C)OC(=O)N1CSC[C@@H]1C(=O)NCc1ccncc1,1.17%
9,COCCN(C)C[C@@H]1CN(C(=O)c2ccc(O)c(C)c2)C[C@@H]1CO,-11.8%
10,CCCS(=O)(=O)c1ccc(N2CCN(c3ccccn3)CC2)nn1,-82.5%
11,CCc1ccc(CN(C/C=C/c2ccccc2)CCOC)nc1,10.2%
12,CNC(=O)NC(=O)CN1CCN(CC2CC2)c2ccccc21,10.4%
13,CNS(=O)(=O)CC(=O)N(Cc1c(F)cccc1F)C1CCCC1,-1.98%
14,OC1(CNCCc2csc(-c3cccnc3)n2)CCNC1 (centres undefined),2.76%
15,CCCc1n[nH]c(C2CN(C(=O)CCn3nc(C)cc3C)CCO2)n1 (centres undefined),-11.9%
16,O=C(c1cc(Cl)ccc1F)N1CCCC1Cn1cccn1 (centres undefined),8.36%
17,NCCc1c(-c2ccccc2)[nH][nH]c1=O,5.95%
18,O=c1c2cccc(C(F)(F)F)c2ncn1CCN1CCNCC1,-3.21%
19,COc1ccc(F)c(-c2ncccc2NC(=O)C(C)C)c1,5.69%
20,CC1(C(=O)NC2CCCC2)CCCN(c2ncccn2)C1 (centres undefined),-27.3%
21,Cc1cc(C)n(C(=O)c2cn(C)nc2S(=O)(=O)N2CCSCC2)n1,-2.64%
